The values that follow come from ChEMBL document CHEMBL1141674, “Effects of 3-(4'-geranyloxy-3'-methoxyphenyl)-2-trans propenoic acid and its ester derivatives on biofilm formation by two oral pathogens, Porphyromonas gingivalis and Streptococcus mutans” (2008).

Molecules are shown by their SMILES. Converted amounts (≈) assume the structure as drawn. The source made the active and inactive calls. The calls are words filed in the database; no cut-off is given here.

The test system of experiment [1] is Porphyromonas gingivalis. The experiment in a line: Antimicrobial activity against Porphyromonas gingivalis ATCC 33277 assessed as bacterial growth at 62.5 ug/ml after 4 hrs by XTT assay relative to control. The experiment is classed as functional. The note with it: in the assay text read “after 48 hrs by absorbance at 660 nm” for “after 4 hrs by XTT assay”. Background: Tetrazolium dyes change colour on reduction, which living cells bring about.

Experiment [2] relates to Porphyromonas gingivalis. The experiment in a line: Antimicrobial activity against Porphyromonas gingivalis ATCC 33277 assessed as bacterial growth at 15.6 ug/ml after 4 hrs by XTT assay relative to control. The experiment is classed as functional. The note with it: in the assay text read “after 48 hrs by absorbance at 660 nm” for “after 4 hrs by XTT assay”.
Experiment [3] deals with Streptococcus mutans. The experiment in a line: Antimicrobial activity against Streptococcus mutans ATCC 25175 assessed as effect on bacterial growth after 4 hrs by XTT assay relative to control. Type of experiment: functional, organism-based.
Experiment [4] concerns Porphyromonas gingivalis. The experiment in a line: Antimicrobial activity against Porphyromonas gingivalis ATCC 33277 assessed as bacterial growth at 31.2 ug/ml after 48 hrs by absorbance at 660 nm relative to control.
Experiment [5] deals with Porphyromonas gingivalis. The experiment in a line: Antimicrobial activity against Porphyromonas gingivalis ATCC 33277 assessed as bacterial growth at 3.9 ug/ml after 4 hrs by XTT assay relative to control. The experiment is classed as functional. In outline:
(§1)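 P. gingivalis biofilms were pre-grown for 48 h (24 h THB-HK culture diluted to OD660 0.07, 37 °C, anaerobic). They were then exposed to compound dilutions for 4 h at 37 °C under anaerobiosis. Viability was read by XTT reduction: fresh reagent of 12.5 parts XTT (1 mg/ml stock in PBS) to 1 part menadione (1 mM stock in acetone), 1 h at 37 °C, A490.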

The test system of experiment [6] is Porphyromonas gingivalis. The experiment in a line: Antimicrobial activity against Porphyromonas gingivalis ATCC 33277 assessed as bacterial growth at 125 ug/ml after 4 hrs by XTT assay relative to control. The note with it: in the assay text read “after 48 hrs by absorbance at 660 nm” for “after 4 hrs by XTT assay”. The experiment is classed as functional.
Experiment [7] relates to Porphyromonas gingivalis. The experiment in a line: Antimicrobial activity against Porphyromonas gingivalis ATCC 33277 assessed as bacterial growth at 7.8 ug/ml after 4 hrs by XTT assay relative to control. Type of experiment: functional. The procedure, abridged: as §1
Experiment [8] has as its system Porphyromonas gingivalis. The experiment in a line: Antimicrobial activity against Porphyromonas gingivalis ATCC 33277 assessed as bacterial growth at 31.2 ug/ml after 4 hrs by XTT assay relative to control. The note with it: in the assay text read “after 48 hrs by absorbance at 660 nm” for “after 4 hrs by XTT assay”. Type of experiment: functional.
The test system of experiment [9] is Porphyromonas gingivalis. The experiment in a line: Antimicrobial activity against Porphyromonas gingivalis ATCC 33277 assessed as bacterial growth at 125 ug/ml after 48 hrs by absorbance at 660 nm relative to control.
Experiment [10] concerns Porphyromonas gingivalis. The experiment in a line: Antimicrobial activity against Porphyromonas gingivalis ATCC 33277 assessed as inhibition of biofilm formation after 48 hrs. Type of experiment: functional. The note with it: ATCC 33277, 48 h. In outline:
(§2)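 A 24 h P. gingivalis culture in THB-HK was diluted to OD660 0.07 and mixed 1:1 with serial compound dilutions in THB-HK; untreated wells served as controls. Plates were held 48 h at 37 °C anaerobically and growth was read at A660. Washed biofilms were stained with 0.04% crystal violet for 15 min, eluted with 95% ethanol and read at A550. Triplicates; mean ± SD of two independent experiments.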

The test system of experiment [11] is Streptococcus mutans. The experiment in a line: Antimicrobial activity against Streptococcus mutans ATCC 25175 assessed as inhibition of biofilm formation after 48 hrs. Type of experiment: functional. The note with it: ATCC 25175, 48 h.
In experiment [12] the test system is Porphyromonas gingivalis. The experiment in a line: Antimicrobial activity against Porphyromonas gingivalis ATCC 33277 assessed as bacterial growth at 15.6 ug/ml after 48 hrs by absorbance at 660 nm relative to control.
Experiment [13] has as its system Porphyromonas gingivalis. The experiment in a line: Antimicrobial activity against Porphyromonas gingivalis ATCC 33277 assessed as inhibition of biofilm formation at 31.3 ug/ml after 48 hrs. The experiment is classed as functional. Further details: scale not given: the % may be the effect or the level left. The procedure, abridged: as §2
Experiment [14] has as its system Streptococcus mutans. The experiment in a line: Antimicrobial activity against Streptococcus mutans ATCC 25175 assessed as inhibition of biofilm formation at 3.9 ug/ml after 48 hrs. The experiment is classed as functional, organism-based.
In experiment [15] the test system is Porphyromonas gingivalis. The experiment in a line: Antimicrobial activity against Porphyromonas gingivalis ATCC 33277 assessed as bacterial growth at 62.5 ug/ml after 48 hrs by absorbance at 660 nm relative to control.

With `COc1cc(/C=C/C(=O)OC2=CC(=O)c3ccccc3C2=O)ccc1OC/C=C(\C)CCC=C(C)C`, the Activity in [1] is listed as 16%; in experiment [2], 105%; in experiment [4] it was 34%; in [5], 110%; in experiment [6] it was 17%; in experiment [7], 124%. The outcome in experiment [3] was inactive.
In the case of `Oc1ccc(O)cc1` [HYDROQUINONE], the Activity in experiment [1] is listed as 13%; in experiment [8] it was 17%; in experiment [2], 15%; in experiment [5], 45%; in experiment [7], 27%; in [9], 14%. Also, the result in experiment [3] was inactive.
`N=C(NCCCCCCNC(=N)NC(=N)Nc1ccc(Cl)cc1)NC(=N)Nc1ccc(Cl)cc1` [CHLORHEXIDINE]: the MIC stood at 6 µM (≈ 3.03 µg/mL) in experiment [10] and 3 µM (≈ 1.52 µg/mL) in experiment [11].
As for `COc1cc(/C=C/C(=O)Oc2ccccc2OC)ccc1OC/C=C(\C)CCC=C(C)C`, the Activity is given as 25% in experiment [1]; 28% in experiment [8]; 22% in experiment [2]; 61% in [5]; 32% in experiment [6]; 25% in experiment [7]. Besides, the outcome in [3] was inactive.
In the case of `O=C1C=C(O)C(=O)c2ccccc21` [LAWSONE], the Activity in experiment [1] is recorded as 79%; in experiment [8], 86%; in [2] it was 92%; in experiment [5], 103%; in experiment [7], 100%; in experiment [9], 49%. Further, the result in experiment [3] was inactive.
For `COc1cc(/C=C/C(=O)O)ccc1OC/C=C(\C)CCC=C(C)C`, the Activity in [12] is reported as 34%; in [1], 9%; in experiment [8], 15%; in experiment [13], 80%; in experiment [5], 81%; in [6], 13%. For the same molecule, the Activity in experiment [7] stood at 68%. Besides, the outcome in experiment [14] was Active. Further, the outcome in [3] was inactive.
As for `COC(=O)c1ccc(OC(=O)/C=C/c2ccc(OC/C=C(\C)CCC=C(C)C)c(OC)c2)c(OC)c1`, the Activity was determined as 72% in [8]; 49% in [15]; 76% in experiment [2]; 98% in [5]; 87% in experiment [7]; 40% in [9]. The outcome in experiment [3] was inactive.
